# Experiments:
# [1] = tested on: K562; assay: Induction of erythroid differentiation in human K562 cells assessed as benzidine-positive cells after 6 days; format: functional; design: concentration or dose not given beside the values
# Outline: (§1)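 K562 cells were seeded at 30,000 cells/mL in medium with 10% FBS and antibiotics, then exposed to compounds at the indicated concentrations for a 6-day induction period. Hemoglobin-containing cells were scored by benzidine staining and expressed as % benzidine-positive cells. Values are mean ± SD of three independent experiments.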
# [2] = tested on: K562; assay: Induction of erythroid differentiation in human K562 cells assessed as benzidine-positive cells at 0.5 mM after 6 days; format: functional; outline: as §1
# [3] = tested on: K562; assay: Antiproliferative activity against human K562 cells; format: functional, cell-based
# Outline: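 K562 cells were seeded at 30,000 cells/mL in medium with 10% FBS, penicillin and streptomycin. They were cultured with or without test compounds at the indicated concentrations. Cell number per mL was counted with a Coulter counter on different days after culture set-up.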
# [4] = tested on: K562; assay: Induction of erythroid differentiation in human K562 cells assessed as benzidine-positive cells at 20 mM after 6 days; format: functional; outline: as §1
# [5] = tested on: K562; assay: Induction of erythroid differentiation in human K562 cells assessed as benzidine-positive cells at 0.75 mM after 6 days; format: functional
# Outline: (§2)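 Erythroid induction was measured with compound combined with a sub-optimal concentration of ara-C. K562 cells were seeded at 30,000 cells/mL in medium with 10% FBS and antibiotics and co-treated for 6 days. Read-out was % benzidine-positive (hemoglobin-containing) cells, given as mean ± SD of three independent experiments.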
# [6] = tested on: K562; assay: Induction of erythroid differentiation in human K562 cells assessed as benzidine-positive cells at 8 mM after 6 days; format: functional; outline: as §2
# [7] = tested on: K562; assay: Induction of erythroid differentiation in human K562 cells assessed as benzidine-positive cells at 0.1 mM after 6 days; format: functional; outline: as §1
# [8] = tested on: K562; assay: Induction of erythroid differentiation in human K562 cells assessed as benzidine-positive cells at 1 mM after 6 days; format: functional; outline: as §1
# [9] = tested on: K562; assay: Induction of erythroid differentiation in human K562 cells assessed as benzidine-positive cells at 5 mM after 6 days; format: functional; outline: as §1
# [10] = tested on: K562; assay: Induction of erythroid differentiation in human K562 cells assessed as benzidine-positive cells at 500 mM after 6 days; format: functional; details: in the assay text read “500 nM” for “500 mM”; outline: as §1
Compound,Activity [1],IC50 [3],further results
CCCC(=O)N[C@@H]1[C@H]2OC(C)(C)O[C@H]2O[C@@H]1[C@H](O)CO,20%,0.5 mM,Activity [2]: 35%
COc1ccc(C(=O)N[C@H]2[C@H]3OC(C)(C)O[C@H]3O[C@@H]2[C@H](O)CO)cc1,24%,2.5 mM,–
CC#CC(=O)N[C@@H]1[C@H]2OC(C)(C)O[C@H]2O[C@@H]1[C@H]1COC(C)(C)O1,19%,0.5 mM,–
CC(C)CC(=O)N[C@@H]1[C@H]2OC(C)(C)O[C@H]2O[C@@H]1[C@H](O)CO,25%,5 mM,–
CCCCCC(=O)N[C@@H]1[C@H]2OC(C)(C)O[C@H]2O[C@@H]1[C@H](O)CO,28%,10 mM,–
CC1(C)O[C@H]2O[C@H]([C@H]3COC(C)(C)O3)[C@@H](NC(=O)C3CCCC3)[C@H]2O1,21%,1 mM,–
CC1(C)O[C@H]2O[C@H]([C@H](O)CO)[C@@H](NC(=O)C(C)(C)C)[C@H]2O1,25%,20 mM,Activity [4]: 40%
CC1(C)O[C@H]2O[C@H]([C@H]3COC(C)(C)O3)[C@@H](NC(=O)CCc3ccccc3)[C@H]2O1,–,–,Activity [5]: 49%
COc1ccc(OC)c(CC(=O)N[C@H]2[C@H]3OC(C)(C)O[C@H]3O[C@@H]2[C@H]2COC(C)(C)O2)c1,–,–,Activity [2]: 50%
CC(C)C(=O)N[C@H]1[C@H]2OC(C)(C)O[C@H]2O[C@@H]1[C@H](O)CO,–,–,Activity [6]: 66%
CO[C@@H]1O[C@H](CNC(=O)C2CC2)[C@@H]2OC(C)(C)O[C@@H]2[C@H]1O,27%,0.25 mM,–
CCC(=O)N[C@@H]1[C@H]2OC(C)(C)O[C@H]2O[C@@H]1[C@H](O)CO,20%,30 mM,–
CCCCC(=O)N[C@@H]1[C@H]2OC(C)(C)O[C@H]2O[C@@H]1[C@H](O)CO,18%,5 mM,–
CCC(=O)N[C@H]1[C@H]2OC(C)(C)O[C@H]2O[C@@H]1[C@H]1COC(C)(C)O1,19%,7.5 mM,–
CC(C)(C)CC(=O)N[C@@H]1[C@H]2OC(C)(C)O[C@H]2O[C@@H]1[C@H](O)CO,15%,5 mM,–
CCCC(=O)N[C@H]1[C@H]2OC(C)(C)O[C@H]2O[C@@H]1[C@H](O)CO,20%,20 mM,Activity [4]: 40%
CC1(C)O[C@H]2O[C@H]([C@H](O)CO)[C@@H](NC(=O)c3ccc(-c4ccccc4)cc3)[C@H]2O1,–,–,Activity [7]: 33%
COc1cccc(CC(=O)N[C@H]2[C@H]3OC(C)(C)O[C@H]3O[C@@H]2[C@H]2COC(C)(C)O2)c1,–,–,Activity [8]: 43%
CC1(C)O[C@H]2O[C@H]([C@H](O)CO)[C@H](NC(=O)C(C)(C)C)[C@H]2O1,–,–,Activity [9]: 68%
CCCC(=O)NC[C@H]1O[C@H](OC)[C@H](O)[C@H]2OC(C)(C)O[C@H]21,18%,0.1 mM,–
CCCC(=O)O [BUTYRIC ACID],32.5%,2 mM,–
Nc1ccn([C@@H]2O[C@H](CO)[C@@H](O)[C@@H]2O)c(=O)n1 [CYTARABINE],78%,–,Activity [10]: 22%
CO[C@H](C(=O)[C@@H](O)[C@@H](C)O)[C@@H]1Cc2cc3cc(O[C@H]4C[C@@H](O[C@@H]5C[C@@H](O)[C@H](O)[C@@H](C)O5)[C@H](O)[C@@H](C)O4)c(C)c(O)c3c(O)c2C(=O)[C@H]1O[C@H]1C[C@@H](O[C@@H]2C[C@@H](O)[C@@H](O[C@@H]3C[C@](C)(O)[C@H](O)[C@@H](C)O3)[C@@H](C)O2)[C@H](O)[C@@H](C)O1 [PLICAMYCIN],86%,0.0001 mM,–
CO[C@H]1C[C@@H]2CC[C@@H](C)[C@@](O)(O2)C(=O)C(=O)N2CCCC[C@H]2C(=O)O[C@H]([C@H](C)C[C@@H]2CC[C@@H](O)[C@H](OC)C2)CC(=O)[C@H](C)/C=C(\C)[C@@H](O)[C@@H](OC)C(=O)[C@H](C)C[C@H](C)/C=C/C=C/C=C/1C [SIROLIMUS],75.5%,1 mM,–

# Source: ChEMBL document CHEMBL1153870, “Synthesis of glycose carbamides and evaluation of the induction of erythroid differentiation of human erythroleukemic K562 cells” (Eur J Med Chem, 2009)
